Laboratory results reported in ChEMBL document CHEMBL1123006, “Synthesis and cytotoxic activity of hydroxylated derivatives of olivacine in relation with their biotransformation” (1985).
pIC50: −log10 of the molar value.

Legend:
Rattus norvegicus [1] = species on record: Rattus norvegicus; assay: Phenobarbital induced rat hepatic microsomal hydroxylation in vitro; type: functional; settings: Liver
How it was run: (§1)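 Liver microsomes from male Sprague–Dawley rats given phenobarbital 80 mg/kg/day ip in 0.9% NaCl for 3 days, killed 2 days after last dose. Microsomes 0.5 mg protein/mL in Tris-HCl 0.02 M pH 7.4 with 1.15% KCl; olivacine acetate at five levels, 5–50 µM; NADPH 1 mg/mL; 37 °C, 5 min. Butanol extract, HPLC; Km/Vmax by Lineweaver-Burk; two rats.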

Rattus norvegicus [2] = species on record: Rattus norvegicus; assay: Benzo[a]pyrene induced rat hepatic microsomal hydroxylation in vitro; type: functional; settings: Liver
How it was run: as §1, with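 “given benzo[a]pyrene 20” for “given phenobarbital 80”, “in sunflower oil” for “in 0.9% NaCl”, “for 2” for “for 3”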

L1210 [3] = assay: Antitumor activity against L1210 leukemia cells expressed as dose concentration that reduces number of cells by 50% after 48 hrs exposure to drug.; type: functional; settings: Mus musculus, L1210, 48 h; read-out: ID50 (the source's name)
How it was run: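 L1210 leukemia cells grown in vitro with drug for 48 h; cell number counted against untreated control; ID50 taken as the concentration cutting cell number by 50%.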

Rattus norvegicus [4] = species on record: Rattus norvegicus; assay: Non induced rat hepatic microsomal hydroxylation in vitro; type: functional; settings: Liver
How it was run: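 Liver microsomes from male Sprague–Dawley rats given only vehicle ip (sunflower oil or 0.9% NaCl). Microsomes 0.5 mg protein/mL in Tris-HCl 0.02 M pH 7.4 with 1.15% KCl; olivacine acetate at five levels, 5–50 µM; NADPH 1 mg/mL; 37 °C, 5 min. Butanol extract, HPLC; Km/Vmax by Lineweaver-Burk; two rats.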

Mus musculus [5] = assay: Cytotoxicity against L1210 leukemia cells administered through intraperitoneal route in mice; type: functional
L1210 [6] = assay: Antitumor efficiency against L1210 leukemia cells expressed as % increase in life span (ILS) 24 hrs after ip grafting (10e5 cells); type: functional, Mus musculus
How it was run: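 DBA/2 mice given 10^5 L1210 cells intraperitoneally, then a single ip drug dose 24 h later. ILS = (median survival of treated − median survival of controls) / median survival of controls × 100.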

Mus musculus [7] = assay: Highest nonlethal dose against mice administered through intraperitoneal route; type: functional

| Structure (SMILES) | Km (Rattus norvegicus [1]) | Km (Rattus norvegicus [2]) | pIC50 (L1210 [3]) | Km (Rattus norvegicus [4]) | LD0 (Mus musculus [5]) | ILS (L1210 [6]) | Vmax (Rattus norvegicus [1]) | LD0 (Mus musculus [7]) | Vmax (Rattus norvegicus [2]) | Vmax (Rattus norvegicus [4]) |
| --- | --- | --- | --- | --- | --- | --- | --- | --- | --- | --- |
| Cc1nccc2c(C)c3[nH]c4c(O)cccc4c3cc12 | 41.4 µM | 29 µM | 4.89 | 29.4 µM | – | – | – | – | – | – |
| Cc1nccc2c(C)c3[nH]c4ccccc4c3cc12 | – | – | 5.69 | – | 250 mg/kg | 35% | – | – | – | – |
| Cc1nccc2c(C)c3[nH]c4ccc(O)cc4c3cc12 | 40 µM | 22.2 µM | 7.22 | 25 µM | – | 39% | 1.28 nM/min | 50 mg/kg | 7.14 nM/min | 0.58 nM/min |
| Cc1c2ccncc2c(C)c2c1[nH]c1ccccc12 [ELLIPTECINE] | – | – | 6.00 | – | 50 mg/kg | – | – | – | – | – |
